Assay outcomes as filed in PubChem BioAssay.
These entries were drawn from the full list.
PGC1a acetyl up – raises PGC1a acetylation signal in U2OS cells. U2OS PGC1a acetylation AlphaScreen, overnight. activation, % at 15.6 µM. 350,000 compounds, 0.21% hits;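 active = every replicate reaching activation of at least 50%, whatever the mean replicate activation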;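 also: hits raise the AlphaScreen acetylation signal above neutral controls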
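System: Flag-PGC1a/GCN5 U2OS cells | Quantity: 7000 cells/well | Times: Overnight compound treatment, 37 °C | Measured by: AlphaScreen proximity luminescence, anti-acetyl-lysine antibody | Dosing: One concentration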
The depositor's hits bear a star.

Results for Cc1cccc(COc2ccc(/C=C3/C(=O)N(C)C(=S)N3C)cc2)c1 ?
PGC1a acetyl up: -70.6

Results for Cc1ccc(NC2=C/C(=N\S(=O)(=O)c3cccs3)c3ccccc3C2=O)c(C)c1 ?
PGC1a acetyl up: -92.9

How did O=C(Nc1ccc(CN2CCOCC2)cc1)c1ccc(F)cc1 do in these assays?
PGC1a acetyl up: -53.9

Results for OC[C@H]1[C@@H](c2ccc(C#CC3CCCC3)cc2)[C@@H]2CN(CCC(F)(F)F)CCCCN12 ?
PGC1a acetyl up: 60.2*

What do the screens show for `Cc1c(Cl)cccc1N=Cc1ccc([N+](=O)[O-])s1`?
PGC1a acetyl up: 102.1*

Results for O=[N+]([O-])c1ccc(Oc2ccc(F)cc2)c2ccncc12 ?
PGC1a acetyl up: -42.9

Results for COc1ccccc1CN1C[C@@H]2N[C@H](C1)C2c1ccc(-c2ccccc2OC)cc1 (some centres undefined) ?
PGC1a acetyl up: 69.7*

What do the screens show for `CCN(C[C@@H]1N[C@@H](CO)[C@H]1c1ccc(-c2ccc(F)cc2)cc1)C(=O)CN(C)C`?
PGC1a acetyl up: 59.4*

Results for COc1cccc(N(CC(=O)NCc2cccnc2)S(C)(=O)=O)c1 ?
PGC1a acetyl up: 88.8*

Results for C=CCN1C(=O)C(CC(=O)Nc2ccccc2F)S/C1=N\c1nccs1 (centres undefined) ?
PGC1a acetyl up: -48.6

Results for Cc1ccc(OC[C@H](O)[C@H](C)NC(C)C)c2c1CCC2 ?
PGC1a acetyl up: -44.9

What do the screens show for `Cc1c(NC(=O)COC(=O)c2ccccc2O)c(=O)n(-c2ccccc2)n1C`?
PGC1a acetyl up: -56.8

How did CCCCN=C1NC(=O)C(CC(=O)Nc2ccc(Cl)cc2)S1 (centres undefined) do in these assays?
PGC1a acetyl up: 171.3*

What do the screens show for `O=C1CC2CS(=O)(=O)CC2N1c1ccc(Cl)cc1Cl` (centres undefined)?
PGC1a acetyl up: -56.4

What do the screens show for `C[C@@H]1CN([C@H](C)CO)C(=O)CCCn2cc(nn2)CO[C@H]1CN(C)C(=O)Nc1ccc(C(F)(F)F)cc1`?
PGC1a acetyl up: -49.2

How did Oc1ccc(Nc2nnc(-c3ccc(O)cc3)c3ccccc23)cc1 do in these assays?
PGC1a acetyl up: 63.4*

How did CC(=O)C1=C(O)C(=O)N(Cc2ccco2)C1c1cccc(F)c1 (centres undefined) do in these assays?
PGC1a acetyl up: -51.3

How did O=C1CN(C(=O)Cn2ncc(Cl)c(Cl)c2=O)c2ccccc2N1 do in these assays?
PGC1a acetyl up: 74.0*

How did C=CCNC(=S)N1CCN(CCN=CC2=C(O)CC(c3ccco3)CC2=O)CC1 (centres undefined) do in these assays?
PGC1a acetyl up: -40.2

What do the screens show for `N#C[C@H]1[C@H](c2ccc(C#CC3CCCC3)cc2)[C@H](CO)N1C(=O)Cc1ccccn1`?
PGC1a acetyl up: -58.9

How did O=C(Nc1ccccc1)C1=C(c2ccccc2)S(=O)(=O)CCS1(=O)=O do in these assays?
PGC1a acetyl up: 103.8*

What do the screens show for `CCC(=O)Nc1ccc2c(c1)OC[C@@H](C)N(C(=O)c1cnccn1)C[C@H](C)[C@H](OC)CN(C)C2=O`?
PGC1a acetyl up: -58.7

Results for CC1CC(=O)c2c(cc3c(-c4c(O)cc(O)c5c(O)c6c(cc45)OC(C)CC6=O)c(O)cc(O)c3c2O)O1 (centres undefined) ?
PGC1a acetyl up: -63.4

Results for CCOC(=O)CNC(=O)OC1CCN2Cc3ccccc3N=C12 (centres undefined) ?
PGC1a acetyl up: -77.5

How did CCOC(=O)C1(Cc2cccc(F)c2)CCN(Cc2ccc(COC)o2)CC1 do in these assays?
PGC1a acetyl up: -44.7

How did Cc1cc(C)n(CCc2nc3c4ccccc4n(CC#N)c(=O)n3n2)n1 do in these assays?
PGC1a acetyl up: -41.5

Results for C[C@H](CO)N1C[C@H](C)[C@@H](CN(C)Cc2ccc(C(F)(F)F)cc2)OCc2cnnn2CCCC1=O ?
PGC1a acetyl up: -54.6

Results for COc1ccc(NC(=O)CN(C)C(=O)c2cnc(Cl)c(Cl)c2)cc1 ?
PGC1a acetyl up: -43.7

What do the screens show for `C=C1C(=O)[C@]23C[C@H]1CC[C@H]2[C@]1(C)[C@@H](OC(C)=O)CC[C@@](C)(C(=O)OC)[C@H]1C[C@@H]3OC(C)=O`?
PGC1a acetyl up: -94.0

How did COc1cccc(C2c3[nH]c4ccccc4c3CCN2Cc2cnc(C)s2)c1OC (centres undefined) do in these assays?
PGC1a acetyl up: 69.6*

How did CN(c1ncnc(N)c1[N+](=O)[O-])C1CCS(=O)(=O)C1 (centres undefined) do in these assays?
PGC1a acetyl up: -58.3

What do the screens show for `Nc1ccccc1-c1ccn[nH]1`?
PGC1a acetyl up: -41.1

How did CCOC(=O)C1=C(Nc2ccccc2)OCC1=O do in these assays?
PGC1a acetyl up: -46.5

How did O=C(c1ccccc1Cl)N1CCNCC1 do in these assays?
PGC1a acetyl up: -66.6

Results for Cc1ccc(/C=C2/CNC/C(=C/c3ccc(C)cc3)C2=O)cc1 ?
PGC1a acetyl up: -74.2

How did O=C(CSc1nnc(-c2ccco2)n1-c1ccccc1)Nc1c(Cl)cc(Cl)cc1C(=O)O do in these assays?
PGC1a acetyl up: -52.4

Results for O=C(Nc1ccccc1F)N1CCCCN2[C@H](CO)[C@H](c3ccc(C#Cc4ccccc4)cc3)[C@H]2C1 ?
PGC1a acetyl up: 71.5*

How did COCCCNC(=S)Nc1cc(C)c(C)cc1C do in these assays?
PGC1a acetyl up: -75.0

What do the screens show for `COc1ccc(-c2ccc(C3[C@@H]4CN(Cc5cc(OC)cc(OC)c5)C[C@H]3N4)cc2)cc1` (some centres undefined)?
PGC1a acetyl up: 121.4*

How did C[C@H]1CN([C@@H](C)CO)C(=O)c2cccc(NC(=O)c3nc4ccccc4s3)c2O[C@H]1CN(C)Cc1ccc(C(=O)Nc2ccccc2N)cc1 do in these assays?
PGC1a acetyl up: 103.9*

What do the screens show for `COc1ccc2c(c1)CC/C(=C/c1cc(OC)c(OC)c(OC)c1)C2=O`?
PGC1a acetyl up: -52.5

What do the screens show for `CSCCC(NC(=O)OC(C)(C)C)C(=O)Oc1ccc2c(=O)c(-c3ccc4c(c3)OCCO4)coc2c1` (centres undefined)?
PGC1a acetyl up: 73.2*

How did Cc1coc2cc3oc(=O)c(CCC(=O)NC4CC4)c(C)c3cc12 do in these assays?
PGC1a acetyl up: 57.0*

What do the screens show for `COC1(C)CN(Cc2ccccc2Br)[C@H](/C=C/c2ccccc2)[C@H](Cc2ccccc2)O1` (some centres undefined)?
PGC1a acetyl up: -50.9

What do the screens show for `Cc1ccc(NC(=O)C2C(c3ccccc3)C2(Cl)Cl)c(C)c1` (centres undefined)?
PGC1a acetyl up: -70.6

What do the screens show for `Cc1cc(S(=O)(=O)NC(C)C)ccc1OCC(=O)Nc1ccc2c(c1)OCCO2`?
PGC1a acetyl up: -110.5

Results for C[C@@H]1CN([C@H](C)CO)C(=O)c2cccc(NC(=O)c3ccc(-c4nccs4)cc3)c2O[C@@H]1CN(C)Cc1ccc(C(=O)Nc2ccccc2N)cc1 ?
PGC1a acetyl up: -51.1

Results for CC1CC(C)(C)CC(=O)C1C(=O)c1ccccc1 (centres undefined) ?
PGC1a acetyl up: -48.7

What do the screens show for `C=C1C(=O)O[C@@H]2[C@H]1[C@@H](OC(=O)/C(C)=C/C)C/C(C)=C\C(=O)/C=C(\C)[C@@H]2O`?
PGC1a acetyl up: 197.7*

How did O=C(CCl)Nc1cc(SCC(O)CO)cc([N+](=O)[O-])c1 (centres undefined) do in these assays?
PGC1a acetyl up: -52.5

Results for O=C1C=C(c2cc3ccccc3s2)CCC1 ?
PGC1a acetyl up: 58.2*

What do the screens show for `COc1ccc(C(=O)N/C(=C/c2cccs2)C(=O)NC(C)(C)C)cc1OC`?
PGC1a acetyl up: -67.2

How did CCc1c(C)nc(SCC(=O)Nc2ccc3c(c2)OCCO3)[nH]c1=O do in these assays?
PGC1a acetyl up: -46.0
